Published values pooled from the literature.
Lines come from different studies, so protocols differ. pEC50: −log10 of the molar value.
Action: agonist
MC5R: Melanocortin receptor 5 (MC5R, Homo sapiens, UniProt P33032)
AHR: Aryl hydrocarbon receptor (AHR, Homo sapiens, UniProt P35869)
ADRB2: Beta-2 adrenergic receptor (ADRB2, Homo sapiens, UniProt P07550)
CNR2: Cannabinoid receptor 2 (CNR2, Homo sapiens, UniProt P34972)

For `CSCC[C@H](NC(=O)[C@@H](NC(=O)[C@@H](N)Cc1ccc(O)cc1)C(C)C)C(=O)NCC(=O)N[C@@H](Cc1c[nH]cn1)C(=O)N[C@@H](Cc1ccccc1)C(=O)N[C@@H](CCCNC(=N)N)C(=O)N[C@@H](Cc1c[nH]c2ccccc12)C(=O)N[C@@H](CC(=O)O)C(=O)N[C@@H](CCCNC(=N)N)C(=O)O`, the pEC50 was 5.13 (MC5R; reporter gene).
For `CC(C)OC(=O)c1cccc(C(=O)c2c[nH]c3ccccc23)n1`, the pEC50 was < 5.00 (AHR; reporter gene; luciferase).
The pEC50 of `Cc1ccc(-n2c(C)ccc2C)c2c1CC(C)(C)O2` is reported as 4.19 (ADRB2; calcium signal; fluorescence).
`N=C(N)NCCC[C@H](NC(=O)[C@H](Cc1ccccc1)NC(=O)[C@@H](N)Cc1cnc[nH]1)C(=O)N[C@@H](Cc1c[nH]c2ccccc12)C(=O)O` has a pEC50 of < 4.00 (MC5R; reporter gene).
With `c1ccc(Nc2nc3ccccc3nc2Nc2ccccc2)cc1` the pEC50 was 7.60 (CNR2; cAMP; TR-FRET).
`CSCC[C@H](NC(=O)[C@@H](NC(=O)[C@@H](N)Cc1ccc(O)cc1)C(C)C)C(=O)NCC(=O)N[C@@H](Cc1c[nH]cn1)C(=O)N[C@@H](Cc1ccccc1)C(=O)N[C@@H](CCCNC(=N)N)C(=O)N[C@@H](Cc1c[nH]c2ccccc12)C(=O)O` gave a pEC50 of 4.62 (MC5R; reporter gene).
`CCOC(=O)[C@](CC)(CCCS(=O)(=O)CCOCCOCCNC(=O)OC(C)(C)C)NC(=O)c1ccc(C2CC2)c(Cc2ccc(F)cc2)n1` has a pEC50 of 7.77 (CNR2; cAMP).
The pEC50 of `COC(=O)c1ccccc1C(=O)c1c[nH]c2ccccc12` is reported as < 5.00 (AHR; reporter gene; luciferase).
`COc1ccc(CNC(=S)NC(C)(C)C)cc1` has a pEC50 of 5.72 (ADRB2; calcium signal; fluorescence).
The pEC50 of `COC(=O)c1cccc(C(=O)c2c[nH]c3ccc(Cl)cc23)n1` is reported as 7.49 (AHR; reporter gene; luciferase).
With `O=c1ccn([C@@H]2O[C@H](COP(=O)(O)OP(=O)(O)O)[C@@H](O)[C@H]2O)c(=O)[nH]1` the pEC50 was 6.53 (P2Y purinoceptor 6 (P2RY6, Homo sapiens, UniProt Q15077); inositol phosphate).
With `CC1CCN(C(NC(=O)c2ccc(C(C)(C)C)cc2)C(Cl)(Cl)Cl)CC1` (stereo not drawn) the pEC50 was 7.30 (CNR2; cAMP; TR-FRET).
